Results taken from ChEMBL document CHEMBL1123966, “Ring-substituted [1,2-bis(4-hydroxyphenyl)ethylenediamine]dichloroplatinum (II) complexes: compounds with a selective effect on the hormone-dependent mammary carcinoma” (1988).
“And” between values parts separate entries of the source, which are not always exact repeats. Equal entries are not always repeated.

Assays:
[1] = Cell growth inhibition of MXT-ER+ breast cancer cells at a dose of 1.4 mg/kg (4.6*10e-6M/kg); type: functional, organism-based; parameters: dose 1.4 mg/kg; conditions: Mus musculus, Cancer cell lines
Procedure, shortened: (§1)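 Hormone-dependent MXT mammary carcinoma in BDF₁ mice. Dosing was sc in water as vehicle: 1.4 mg/kg three times a week, and 4.2 mg/kg once per week. Median tumor weight was taken after 6 weeks of therapy and expressed as T/C %. Significance was tested by the Wilcoxon-Mann-Whitney U test.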

[2] = Cell growth inhibition of MXT-ER+ breast cancer cells at a dose of 4.2 mg/kg (1.4*10^-5 M/kg); type: functional, organism-based; parameters: dose 4.2 mg/kg; conditions: Mus musculus, Cancer cell lines; procedure, shortened: as §1
Mus musculus [3] = assay: Median tumor weight of MXT ER+ determined at the end of 6 week therapy ata dose of 2 mg/kg; type: functional, organism-based; parameters: dose 2 mg/kg
Procedure, shortened: (§2)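 BDF1 mice with hormone-dependent MXT mammary carcinoma (ER+). Equimolar dosing at 2 × 10⁻⁵ M/kg, given sc in olive oil three times a week (Mon/Wed/Fri) for 6 weeks. Median tumor weight was taken at the end of therapy and compared with controls by the Wilcoxon–Mann–Whitney U test.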

[4] = Cell growth inhibition of MXT-ER- breast cancer cells ata dose of 2 mg/kg; type: functional, organism-based; parameters: dose 2 mg/kg; conditions: Mus musculus; Cancer cell lines
Procedure, shortened: (§3)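 Hormone-independent MXT mammary carcinoma (ER−) in mice. Equimolar doses (2 × 10⁻⁵ M/kg) were given sc three times a week (Mon, Wed, Fri) in polyethylene glycol 400/H₂O (1:1), or in olive oil for some agents. Median tumor area was measured at the end of a 2-week therapy and expressed as T/C %.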

MDA-MB-231 [5] = assay: Incorporation of [3H]- thymidine into hormone independent MDA-MB-231 breast cancer cells; type: functional, cell-based; conditions: Homo sapiens
Mus musculus [6] = assay: Uterotrophic effect in BDF1 mouse at a dose of 4.2 mg/kg (1.4*10^-5 M/kg); type: functional, organism-based; parameters: dose 4.2 mg/kg; conditions: Uterus
Procedure, shortened: (§4)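 BDF1 mice bearing MXT mammary carcinoma. Dosing sc in water once per week over a 6-week therapy. Median tumor weight and uterine index ([uterus dry weight (mg)/body weight (g)] × 100) were read at the end of therapy; U test (Wilcoxon, Mann, Whitney).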

Mus musculus [7] = assay: Median tumor weight of MXT ER+ determined at the end of 6 week therapy at a dose of 4.2 mg/kg (1.4*10^-5 M/kg); type: functional, organism-based; parameters: dose 4.2 mg/kg; procedure, shortened: as §4
MCF7S [8] = assay: Cell growth inhibition in hormone dependent MCF 7 breast cancer cells; type: functional, cell-based; conditions: Homo sapiens
Mus musculus [9] = species on record: Mus musculus; assay: (§5) Uterotrophic effect in BDF1 mouse measured as([weight of uterus (mg)/body weight (g)] *100); type: functional
Procedure, shortened: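 Female BDF1 mice carrying MXT ER+ mammary carcinoma were dosed in olive oil, sc, three times a week, for 6 weeks. At the end of therapy, uterotropic effect = [uterus dry weight (mg)/body weight (g)] × 100, given as mean ± SD and as T/C % versus control. Significance was by the U test.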

MDA-MB-231 [10] = assay: Incorporation of [3H]- thymidine in hormone independent MDA-MB-231 breast cancer cells; type: functional, cell-based; conditions: Homo sapiens
MCF7S [11] = assay: Incorporation of [3H]- thymidine in hormone dependent MCF-7 breast cancer cells; type: functional, cell-based; conditions: Homo sapiens
Mus musculus [12] = assay: Median tumor weight MXT ER+ determined at the end of 6 week therapy at a dose of 1.4 mg/kg (4.6*10e-6M/kg); type: functional, organism-based; parameters: dose 1.4 mg/kg; procedure, shortened: as §1
Mus musculus [13] = assay: Uterotrophic effect in BDF1 mouse at a dose of 1.4 mg/kg (4.6*10e-6M/kg); type: functional, organism-based; parameters: dose 1.4 mg/kg; conditions: Uterus
Procedure, shortened: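 BDF1 mice bearing MXT mammary carcinoma. Dosing sc in water three times a week for 6 weeks. Uterine index = [uterus dry weight (mg)/body weight (g)] × 100 (± SD), read at the end of therapy; U test.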

MDA-MB-231 [14] = assay: Cell growth inhibition in hormone independent MDA-MB-231 breast cancer cells; type: functional, cell-based; conditions: Homo sapiens
Mus musculus [15] = assay: Uterotrophic effect in BDF1 mouse ata dose of 2 mg/kg; type: functional, organism-based; parameters: dose 2 mg/kg; conditions: Uterus
Procedure, shortened: (§6)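 Uterus of BDF1 mice in the MXT ER+ study. Equimolar dosing at 2 × 10⁻⁵ M/kg, sc in olive oil three times a week (Mon/Wed/Fri). Uterine response = [uterus dry weight (mg)/body weight (g)] × 100, determined at the end of the 6-week therapy; U test.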

[16] = Cell growth inhibition of MXT-ER+ breast cancer cells ata dose of 2 mg/kg; type: functional, organism-based; parameters: dose 2 mg/kg; conditions: Mus musculus; Cancer cell lines
Procedure, shortened: (§7)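 Hormone-dependent MXT mammary carcinoma (ER+) model. Equimolar doses (2 × 10⁻⁵ M/kg) were given sc three times weekly (Mon, Wed, Fri) as a solution or suspension in polyethylene glycol 400/H₂O (1:1); some agents were given in olive oil. Median tumor weight was taken at the end of 6 weeks of therapy and given as T/C %. Significance was tested by the Wilcoxon-Mann-Whitney U test.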

Mus musculus [17] = species on record: Mus musculus; assay: as §5; type: functional, organism-based
Mus musculus [18] = assay: Median tumor weight of MXT (mammary carcinoma) ER+ determined at the end of 6 week therapy at a dose of 12.9 mg/kg; type: functional, organism-based; parameters: dose 12.9 mg/kg; procedure, shortened: as §2
Mus musculus [19] = assay: Uterotrophic effect in BDF1 mouse at a dose of 12.9 mg/kg; type: functional, organism-based; parameters: dose 12.9 mg/kg; conditions: Uterus; procedure, shortened: as §6
[20] = Cell growth inhibition MXT-ER- breast cancer cells at a dose of 12.9 mg/kg; type: functional, organism-based; parameters: dose 12.9 mg/kg; conditions: Mus musculus, Cancer cell lines; procedure, shortened: as §3
[21] = Cell growth inhibition MXT-ER+ breast cancer cells at a dose of 12.9 mg/kg; type: functional, organism-based; parameters: dose 12.9 mg/kg; conditions: Mus musculus, Cancer cell lines; procedure, shortened: as §7
[22] = Cell growth inhibition MXT-ER- breast cancer cells at a dose of 11.3 mg/kg; type: functional, organism-based; parameters: dose 11.3 mg/kg; conditions: Mus musculus, Cancer cell lines; procedure, shortened: as §3
Mus musculus [23] = assay: Uterotrophic effect in BDF1 mouse at a dose of 11.3 mg/kg; type: functional, organism-based; parameters: dose 11.3 mg/kg; conditions: Uterus
Procedure, shortened: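 Uterus of BDF1 mice in the MXT ER+ study. Equimolar dosing at 2 × 10⁻⁵ M/kg, sc in PEG 400/H₂O 1:1 three times a week (Mon/Wed/Fri). Uterine response = [uterus dry weight (mg)/body weight (g)] × 100, determined after 6 weeks of therapy; U test.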

[24] = Cell growth inhibition MXT-ER+ breast cancer cells at a dose of 11.3 mg/kg; type: functional, organism-based; parameters: dose 11.3 mg/kg; conditions: Mus musculus, Cancer cell lines; procedure, shortened: as §7
Mus musculus [25] = assay: Median tumor weight of MXT (mammary carcinoma) ER+ determined at the end of 6 week therapy at a dose of 11.3 mg/kg; type: functional, organism-based; parameters: dose 11.3 mg/kg; procedure, shortened: as §7
[26] = Cell growth inhibition of MXT-ER+ breast cancer cells at a dose of 8 mg; type: functional; conditions: Mus musculus; Cancer cell lines; procedure, shortened: as §7
Mus musculus [27] = species on record: Mus musculus; assay: Uterotrophic effect in BDF1 mouse at a dose of 8 mg; type: functional, Uterus; procedure, shortened: as §6
Mus musculus [28] = species on record: Mus musculus; assay: Median tumor weight of MXT ER+ (mammary carcinoma) determined at the end of 6 week therapy at a dose of 8 mg; type: functional; procedure, shortened: as §2

Molecule | ED50 (MDA-MB-231 [5]) [nM] | ED50 (MCF7S [8]) [nM] | T/C (MCF7S [8]) [%] | Effect (Mus musculus [9]) | T/C (MDA-MB-231 [10]) [%] | ED50 (MCF7S [11]) [nM] | T/C (MCF7S [11]) [%] | ED50 (MDA-MB-231 [14]) [nM] | T/C (MDA-MB-231 [14]) [%] | other results
CISPLATIN | 320 | 440 | 11 | 95 | 17 | 110 | 1 | 240 | 26 | T/C [1]: 3%; T/C [2]: 44%; Med tumor weight (Mus musculus [3]): 15 mg; T/C [4]: 15%; T/C (Mus musculus [6]): 118%; Med tumor weight (Mus musculus [7]): 222 mg; Med tumor weight (Mus musculus [12]): 15 mg; T/C (Mus musculus [13]): 114%; T/C (Mus musculus [15]): 114%; T/C [16]: 3%; Utreotropic effect (Mus musculus [17]): 96 and 100
meso-3-PtCl2(2-CF3) | – | 5100 | 61 | 70.9 | 36 | 2200 | 27 | 4000 | 46 | Med tumor weight (Mus musculus [18]): 422 mg; T/C (Mus musculus [19]): 100%; ED50 (MDA-MB-231 [10]): 3200 nM; T/C [20]: 72%; T/C [21]: 78%
meso-2-PtCl2(2-6-(CH3)2) | 2700 | 3100 | 17 | 86.6 | 28 | 900 | 4 | 2700 | 34 | T/C [22]: 63%; T/C (Mus musculus [23]): 96%; T/C [24]: 9%; Med tumor weight (Mus musculus [25]): 40 mg
CC/C(=C(\c1ccccc1)c1ccc(OCCN(C)C)cc1)c1ccccc1 [TAMOXIFEN] | – | – | – | 72.3 | – | – | – | – | – | T/C [26]: 3%; T/C (Mus musculus [27]): 80%; Med tumor weight (Mus musculus [28]): 16 mg
